Measurements reported in article PMC5723699 (Pharmacology Research & Perspectives, 2017).
Converted amounts (≈) assume the structure as drawn.

Legend:
[1] = Part A single ascending dose blood pharmacokinetics; format: in vivo, human
RIPK1 = target: T1, RIPK1 (Homo sapiens, UniProt Q13546); assay: RIPK1 target engagement; format: in vivo; settings: Part A
T1 sequence (Q13546 1-671): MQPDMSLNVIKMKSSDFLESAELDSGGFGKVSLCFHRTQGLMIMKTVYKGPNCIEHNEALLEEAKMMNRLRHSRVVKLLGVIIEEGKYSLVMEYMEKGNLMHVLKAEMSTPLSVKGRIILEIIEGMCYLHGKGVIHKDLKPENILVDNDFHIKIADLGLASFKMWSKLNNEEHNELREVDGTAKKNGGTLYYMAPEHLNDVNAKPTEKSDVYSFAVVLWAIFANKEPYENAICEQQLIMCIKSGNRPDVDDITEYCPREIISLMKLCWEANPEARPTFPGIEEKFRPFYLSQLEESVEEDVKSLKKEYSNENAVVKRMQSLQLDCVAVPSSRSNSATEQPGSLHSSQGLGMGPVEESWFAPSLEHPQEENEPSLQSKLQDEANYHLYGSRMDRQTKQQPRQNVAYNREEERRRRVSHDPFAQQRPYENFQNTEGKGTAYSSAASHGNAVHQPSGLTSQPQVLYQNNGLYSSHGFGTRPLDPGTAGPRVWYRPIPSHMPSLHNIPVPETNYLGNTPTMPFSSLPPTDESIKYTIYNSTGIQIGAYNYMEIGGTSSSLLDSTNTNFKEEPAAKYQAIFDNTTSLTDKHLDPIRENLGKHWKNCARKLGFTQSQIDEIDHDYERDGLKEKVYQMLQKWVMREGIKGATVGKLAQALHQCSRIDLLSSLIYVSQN

[2] = Analysis of metabolism in blood, plasma, urine and bile; format: in vivo, human
Summary of the method: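 Oral dosing in healthy volunteers. Urine collected at various time points. Bile sampled by Entero-Test in one Part B cohort on Days −1 and 7, about 2 h after the morning dose. Blood/water, plasma, urine and bile analysed for relative levels of parent drug and metabolites.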

CYP3A4 = assay: Plasma 4β-hydroxycholesterol-to-cholesterol ratio as marker of CYP3A4 induction; settings: following 14 days of dosing
Safety and tolerability = settings: for Subjects with drug‐related AEs / Application‐site erythema / Catheter‐site erythema / Contact dermatitis / Headache / Nasopharyngitis / Rash / Subjects with any AE: Part B; for Application‐site erythema / Catheter‐site erythema / Contact dermatitis / Headache / Nasopharyngitis / Rash / Subjects with any AE: 14 days (n = 9)
MIP‐1α = assay: Ex vivo whole blood challenge assay; format: cell-based, human
Part B repeat-dose = format: in vivo, human; settings: for AUC: male, human, in vivo, po, AUC0‐tau, plasma, oral, geometric mean (% CV)

CN1C(=O)[C@@H](NC(=O)c2nnc(Cc3ccccc3)[nH]2)COc2ccccc21 [GSK2982772]
Time to C max ([1]; blood, single dose 10 mg capsule, fasted): 1.5 h | Median time to C max ([1]; blood, single dose 0.1, 0.5 and 2.5 mg in solution, fasted): ≤ 1 h | Time to C max ([1]; blood, single dose 120 mg capsule, fasted): 2.5 h | Dose linearity of kinetics ([1]; dose range 0.1‐120 mg): approximately linear kinetics | half-life ([1]; male, human, whole blood, oral): ~6 h | Percent TE (RIPK1; 1.5 hours postdose, single doses of 10 mg and above): > 90% | Percent TE (>90% level) (RIPK1; 8 hours postdose, single doses of 40 mg and above): sustained | Percent TE (RIPK1; 48 hours postdose, all dose groups): negligible | Unchanged drug in urine ([2]; in vivo): trace levels | Unchanged drug in blood and plasma extracts ([2]; single and repeat oral dosing, together with N‐glucuronide metabolite): major circulating drug‐related components | CYP3A4 induction (CYP3A4): no evidence of CYP3A4 induction | Drug‐related AEs (total number) (Safety and tolerability; Part A, reported in 2 subjects, all of mild intensity): 3 | Subjects with drug‐related AEs (Safety and tolerability; 20 mg QD group): 3 subjects | Application‐site erythema (Safety and tolerability; 20 mg QD): 0 n (%) | Catheter‐site erythema (Safety and tolerability; 20 mg QD): 0 n (%) | Contact dermatitis (Safety and tolerability; 20 mg QD): 1 (11) n (%) | Headache (Safety and tolerability; 20 mg QD): 4 (44) n (%) | Nasopharyngitis (Safety and tolerability; 20 mg QD): 0 n (%) | Rash (Safety and tolerability; 20 mg QD): 0 n (%) | Subjects with any AE (Safety and tolerability; 20 mg QD): 7 (78) n (%) | Subjects with drug‐related AEs (Safety and tolerability; 60 mg BID group): 4 subjects | Application‐site erythema (Safety and tolerability; 60 mg BID): 0 n (%) | Catheter‐site erythema (Safety and tolerability; 60 mg BID): 2 (22) n (%) | Contact dermatitis (Safety and tolerability; 60 mg BID): 5 (56) n (%) | Headache (Safety and tolerability; 60 mg BID): 3 (33) n (%) | Nasopharyngitis (Safety and tolerability; 60 mg BID): 1 (11) n (%) | Rash (Safety and tolerability; 60 mg BID): 1 (11) n (%) | Subjects with any AE (Safety and tolerability; 60 mg BID): 9 (100) n (%) | Application‐site erythema (Safety and tolerability; 60 mg QD): 0 n (%) | Catheter‐site erythema (Safety and tolerability; 60 mg QD): 1 (11) n (%) | Contact dermatitis (Safety and tolerability; 60 mg QD): 3 (33) n (%) | Headache (Safety and tolerability; 60 mg QD): 0 n (%) | Nasopharyngitis (Safety and tolerability; 60 mg QD): 0 n (%) | Rash (Safety and tolerability; 60 mg QD): 3 (33) n (%) | Subjects with any AE (Safety and tolerability; 60 mg QD): 6 (67) n (%) | Application‐site erythema (Safety and tolerability; 120 mg BID): 2 (22) n (%) | Catheter‐site erythema (Safety and tolerability; 120 mg BID): 0 n (%) | Contact dermatitis (Safety and tolerability; 120 mg BID): 0 n (%) | Headache (Safety and tolerability; 120 mg BID): 1 (11) n (%) | Nasopharyngitis (Safety and tolerability; 120 mg BID): 3 (33) n (%) | Rash (Safety and tolerability; 120 mg BID): 0 n (%) | Subjects with any AE (Safety and tolerability; 120 mg BID): 6 (67) n (%) | AEs involving clinical laboratory or electrocardiogram abnormalities (Safety and tolerability; any part of the study): no AEs involving clinical laboratory abnormalities or electrocardiogram abnormalities were reported | Serious AEs, suicidality or deaths (Safety and tolerability; any part of the study): No serious AEs, suicidality or deaths were reported | Overall safety and tolerability (Safety and tolerability; single and repeat doses, healthy adult male volunteers): generally safe and well tolerated | Vital signs, physical, neurological examinations, respiratory assessments (Safety and tolerability; whole study): no clinically significant abnormal findings | IC50 (MIP‐1α; Homo sapiens, read-out: Concentration needed to elicit a half‐maximal response in all assays, all assays (MIP‐1α, MIP‐1β, TE)): ~1.4 ng/mL (≈ 3.71 nM) | Inhibition (mean of MIP‐1α and MIP‐1β) (MIP‐1α; Part B Day 14, 60 mg and 120 mg BID, out to 24 hours posttreatment): maximal inhibition | Inhibition (mean of MIP‐1α and MIP‐1β) (MIP‐1α; Part B Day 14, 1.5 hours and 8 hours postdose, all treatment groups): maximal inhibition | AUC (Part B repeat-dose; 20 mg, 20 mg QD, Day 1): 1160 ng·h/mL | AUC (Part B repeat-dose; 20 mg, 20 mg QD, Day 14): 1140 ng·h/mL | AUC (Part B repeat-dose; 60 mg, 60 mg BID, Day 1): 4330 ng·h/mL | AUC (Part B repeat-dose; 60 mg, 60 mg BID, Day 14): 3100 ng·h/mL | AUC (Part B repeat-dose; 60 mg, 60 mg QD, Day 14): 2590 ng·h/mL | AUC (Part B repeat-dose; 120 mg, 120 mg BID, Day 1): 7050 ng·h/mL | AUC (Part B repeat-dose; 120 mg, 120 mg BID, Day 14): 6990 ng·h/mL | Attainment of steady state (trough plasma predose concentration Days 2 to 14) (Part B repeat-dose; repeat dosing): reached a plateau by Day 2
